Measured values taken from ChEMBL document CHEMBL1143078, “Synthesis and anti-Helicobacter pylori activity of 5-(nitroaryl)-1,3,4-thiadiazoles with certain sulfur containing alkyl side chain” (Bioorg Med Chem Lett, 2008).
Converted amounts (≈) assume the structure as drawn.

Assays:
[1] = system: Helicobacter pylori; experiment: Antibacterial activity against Helicobacter pylori isolate assessed as inhibition zone diameter at 2 ug/disk after 3-5 days by paper disk diffusion assay; format: functional
How it was run: (§1)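 Filter-paper disk diffusion (6 mm disks), with the compound applied in 40 µL methanol and dried. Disks placed on Mueller–Hinton agar with 7% defibrinated horse blood, inoculated with 48 h H. pylori clinical-isolate suspension at 2 McFarland (10^7-10^8 CFU/mL). Incubated 3–5 days at 37 °C microaerophilically (5% O2, 15% CO2, 80% N2). Mean inhibition-zone diameter (mm) from triplicates.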

[2] = system: Helicobacter pylori; experiment: Antibacterial activity against metronidazole-sensitive Helicobacter pylori assessed as inhibition zone diameter at 32 ug/disk after 3-5 days by paper disk diffusion assay; format: functional; how it was run: as §1
[3] = system: Helicobacter pylori; experiment: Antibacterial activity against Helicobacter pylori isolate assessed as inhibition zone diameter at 8 ug/disk after 3-5 days by paper disk diffusion assay; format: functional; how it was run: as §1
[4] = system: Nannizzia gypsea; experiment: Antifungal activity against Microsporum gypseum PTCC 5070 after […] by agar dilution method; format: functional
How it was run: (§2)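 Agar dilution on Sabouraud dextrose agar. Compound stocks in DMSO. Inocula about 10^5 CFU/mL from log-phase broth cultures. Plates run in triplicate at 30 °C: about 24–48 h for yeasts, about 72 h for moulds, about 168 h for dermatophytes. MIC is the lowest concentration with no visible growth on the plate.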

[5] = system: Helicobacter pylori; experiment: Antibacterial activity against metronidazole-sensitive Helicobacter pylori assessed as inhibition zone diameter at 8 ug/disk after 3-5 days by paper disk diffusion assay; format: functional; how it was run: as §1
[6] = system: Aspergillus niger; experiment: Antifungal activity against Aspergillus niger PTCC 5012 after 72 hrs by agar dilution method; format: functional; how it was run: as §2
[7] = Cytotoxicity against mouse NIH/3T3 cells after 72 hrs by MTT assay; format: cell-based; conditions: NIH3T3, 72 h
How it was run: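 NIH/3T3 mouse fibroblasts in exponential phase trypsinized and seeded at 5×10^4 cells/mL, then given serially diluted compound in triplicate and incubated 72 h. MTT (5 mg/mL solution) added for 1 h, formazan dissolved in DMSO, absorbance read at 492 nm. IC50 calculated from dose-response curves versus untreated controls, as mean ± SD of triplicates.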

[8] = system: Helicobacter pylori; experiment: Antibacterial activity against Helicobacter pylori isolate assessed as inhibition zone diameter at 0.5 ug/disk after 3-5 days by paper disk diffusion assay; format: functional; how it was run: as §1
[9] = system: Candida albicans; experiment: Antifungal activity against Candida albicans PTCC 5027 after 72 hrs by agar dilution method; format: functional
[10] = system: Helicobacter pylori; experiment: Antibacterial activity against Helicobacter pylori isolate assessed as inhibition zone diameter at 32 ug/disk after 3-5 days by paper disk diffusion assay; format: functional; how it was run: as §1
[11] = system: Helicobacter pylori; experiment: Antibacterial activity against Helicobacter pylori isolate assessed as inhibition zone diameter at 4 ug/disk after 3-5 days by paper disk diffusion assay; format: functional; how it was run: as §1
[12] = system: Escherichia coli; experiment: Antibacterial activity against Escherichia coli ATCC 8739 after 18 hrs by serial dilution method; format: functional; conditions: ATCC 8739, 18 h
How it was run: (§3)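 Agar dilution MIC. Compound stock diluted with water, then serially doubled in melted Mueller–Hinton agar to 64, 32, 16 and 8 µg/mL. Plates inoculated with 1-5 × 10^4 CFU and incubated 18 h at 37 °C. MIC is the lowest concentration giving no visible growth.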

[13] = system: Staphylococcus epidermidis; experiment: Antibacterial activity against Staphylococcus epidermidis ATCC 12228 after 18 hrs by serial dilution method; format: functional; conditions: ATCC 12228, 18 h; how it was run: as §3
[14] = system: Saccharomyces cerevisiae; experiment: Antifungal activity against Saccharomyces cerevisiae PTCC 5177 after 72 hrs by agar dilution method; format: functional
[15] = system: Helicobacter pylori; experiment: Antibacterial activity against Helicobacter pylori isolate assessed as inhibition zone diameter at 1 ug/disk after 3-5 days by paper disk diffusion assay; format: functional; how it was run: as §1
[16] = system: Helicobacter pylori; experiment: Antibacterial activity against metronidazole-sensitive Helicobacter pylori assessed as inhibition zone diameter at 16 ug/disk after 3-5 days by paper disk diffusion assay; format: functional
How it was run: (§4)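 Filter paper disks (6 mm) loaded with compound in 40 μL methanol, dried, placed on Mueller–Hinton agar with 7% defibrinated horse blood pre-inoculated with H. pylori suspension (2 McFarland, 10⁷-10⁸ CFU/mL; 48 h cultures checked for coccoid forms); incubated microaerophilically (5% O2, 15% CO2, 80% N2) at 37 °C for 3–5 days; mean inhibition zone diameter (mm) of triplicates.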

[17] = system: Klebsiella pneumoniae; experiment: Antibacterial activity against Klebsiella pneumoniae ATCC 10031 after 18 hrs by serial dilution method; format: functional; conditions: ATCC 10031, 18 h; how it was run: as §3
[18] = system: Staphylococcus aureus; experiment: Antibacterial activity against Staphylococcus aureus ATCC 6538P after 18 hrs by serial dilution method; format: functional; how it was run: as §3
[19] = system: Helicobacter pylori; experiment: Antibacterial activity against Helicobacter pylori isolate assessed as inhibition zone diameter at 16 ug/disk after 3-5 days by paper disk diffusion assay; format: functional; how it was run: as §1
[20] = system: Helicobacter pylori; experiment: Antibacterial activity against metronidazole-resistant Helicobacter pylori assessed as inhibition zone diameter at 8 ug/disk after 3-5 days by paper disk diffusion assay; format: functional; how it was run: as §4
[21] = system: Helicobacter pylori; experiment: Antibacterial activity against metronidazole-resistant Helicobacter pylori assessed as inhibition zone diameter at 32 ug/disk after 3-5 days by paper disk diffusion assay; format: functional; how it was run: as §4
[22] = system: Helicobacter pylori; experiment: Antibacterial activity against metronidazole-resistant Helicobacter pylori assessed as inhibition zone diameter at 16 ug/disk after 3-5 days by paper disk diffusion assay; format: functional; how it was run: as §4

| Compound | Activity [1] [mm] | Activity [2] [mm] | Activity [3] [mm] | MIC [4] [µg/mL] | Activity [5] [mm] | MIC [6] [µg/mL] | IC50 [7] [µg/mL] | Activity [8] [mm] | MIC [9] [µg/mL] | Activity [10] [mm] | Activity [11] [mm] | MIC [12] [µg/mL] | MIC [13] [µg/mL] | MIC [14] [µg/mL] | Activity [15] [mm] | Activity [16] [mm] | MIC [17] [µg/mL] | MIC [18] [µg/mL] | Activity [19] [mm] | Activity [21] [mm] | further results |
| --- | --- | --- | --- | --- | --- | --- | --- | --- | --- | --- | --- | --- | --- | --- | --- | --- | --- | --- | --- | --- | --- |
| CCSCCSc1nnc(-c2ccc([N+](=O)[O-])s2)s1 | 28.9 | 50 | 44.4 | > 32 | 50 | > 32 | 4.5 (≈ 13.5 µM) | 16.8 | > 32 | 47.2 | 37.1 | > 32 | 32 (≈ 96 µM) | > 32 | 22.9 | 50 | > 32 | > 32 | 47 |  |  |
| CCSCCSc1nnc(-c2ccccc2[N+](=O)[O-])s1 |  | 6 |  | > 32 | 6 | > 32 |  |  | > 32 |  |  | > 32 | 32 (≈ 97.7 µM) | > 32 |  | 6 | > 32 | > 32 |  |  |  |
| CCSCCSc1nnc(-c2ccc([N+](=O)[O-])cc2)s1 |  | 20 |  | > 32 | 6 | > 32 |  |  | > 32 |  |  | > 32 | 32 (≈ 97.7 µM) | > 32 |  | 16 | > 32 | > 32 |  |  |  |
| CCS(=O)(=O)CCSc1nnc(-c2ncc([N+](=O)[O-])n2C)s1 | 16.5 | 47 | 29.7 | > 32 | 35 | > 32 | 100 (≈ 275 µM) | 8.5 | > 32 | 40.7 | 23.4 | > 32 | 32 (≈ 88 µM) | > 32 | 11.9 | 40 | > 32 | > 32 | 35.8 |  | Activity [20]: 36 mm |
| CCS(=O)(=O)CCSc1nnc(-c2ccccc2[N+](=O)[O-])s1 |  | 15 |  | > 32 | 6 | > 32 |  |  | > 32 |  |  | > 32 | 32 (≈ 89 µM) | > 32 |  | 9 | > 32 | > 32 |  | 13 |  |
| Cc1ncc([N+](=O)[O-])n1CCO [METRONIDAZOLE] | 7.5 | 27 | 16.3 |  | 18 |  |  | 6 |  | 20.7 | 8.75 |  |  |  | 6 | 23 |  |  | 18.4 | 14 | Activity [20]: 11 mm; Activity [22]: 12 mm |
| CCS(=O)(=O)CCSc1nnc(-c2ccc([N+](=O)[O-])s2)s1 | 31.9 | >50 | 44.2 | > 32 | >50 | > 32 | 11.6 (≈ 31.7 µM) | 18.2 | > 32 | 47.6 | 37.5 | > 32 | 32 (≈ 87.6 µM) | > 32 | 24.9 | >50 | > 32 | > 32 | 46.7 |  |  |
| CC1(C)S[C@@H]2[C@H](NC(=O)[C@H](N)c3ccc(O)cc3)C(=O)N2[C@H]1C(=O)O [AMOXICILLIN] |  |  |  |  |  |  |  |  |  |  |  |  |  |  | 24.5 |  |  |  |  |  |  |
| CCS(=O)(=O)CCSc1nnc(-c2ccc([N+](=O)[O-])o2)s1 | 18.3 | 46 | 29.1 | > 32 | 37 | > 32 | 4.2 (≈ 12 µM) | 6.6 | > 32 | 36.5 | 23.5 | > 32 | 32 (≈ 91.6 µM) | > 32 | 12.6 | 43 | > 32 | > 32 | 33.1 | 41 | Activity [20]: 29 mm; Activity [22]: 34 mm |
| CCSCCSc1nnc(-c2ncc([N+](=O)[O-])n2C)s1 | 19.5 | 48 | 31.7 | > 32 | 32 | > 32 | 61.5 (≈ 186 µM) | 12.2 | > 32 | 42.6 | 25.4 | > 32 | 32 (≈ 96.5 µM) | > 32 | 15 | 37 | > 32 | > 32 | 36.5 | 59 | Activity [20]: 35 mm; Activity [22]: 47 mm |
| CCS(=O)(=O)CCSc1nnc(-c2cccc([N+](=O)[O-])c2)s1 |  | 26 |  | > 32 | 6 | > 32 |  |  | > 32 |  |  | > 32 | 32 (≈ 89 µM) | > 32 |  | 6 | > 32 | > 32 |  | 25 |  |
| CCSCCSc1nnc(-c2cccc([N+](=O)[O-])c2)s1 |  | 9 |  | > 32 | 6 | > 32 |  |  | > 32 |  |  | > 32 | 32 (≈ 97.7 µM) | > 32 |  | 6 | > 32 | > 32 |  |  |  |
| CCS(=O)(=O)CCSc1nnc(-c2ccc([N+](=O)[O-])cc2)s1 |  | 30 |  | > 32 | 19 | > 32 |  |  | > 32 |  |  | > 32 | 32 (≈ 89 µM) | > 32 |  | 24 | > 32 | > 32 |  | 27 |  |
| CCSCCSc1nnc(-c2ccc([N+](=O)[O-])o2)s1 | 16.4 | 42 | 28.3 | > 32 | 22 | > 32 | 5 (≈ 15.8 µM) | 6 | > 32 | 34.9 | 21.5 | > 32 | 32 (≈ 101 µM) | > 32 | 11.1 | 31 | > 32 | > 32 | 30.7 | 28 | Activity [20]: 16 mm; Activity [22]: 21 mm |
